Experimental data pooled from the literature.
Compare with care: the assays were run in different laboratories.
Organism: Plasmodium falciparum
Observed: parasite growth

| Structure (SMILES) | assay | system | setting | EC50 |
| --- | --- | --- | --- | --- |
| CN1CCN(S(=O)(=O)c2ccc(-c3ccc4ncnc(Nc5ccc(OCc6cccc(F)c6)c(Cl)c5)c4c3)cc2)CC1 | SYBR Green | W2 | drug-resistant strain, blood stage | 44 nM |
| CCN(CC)CCCC(C)Nc1ccnc2cc(Cl)ccc12 (stereo not shown) | SYBR Green | TM90 | 72 h, drug-resistant strain, blood stage | 89 nM |
| Cc1c2oc3c(C)ccc(C(=O)N[C@@H]4C(=O)N[C@H](C(C)C)C(=O)N5CCC[C@H]5C(=O)N(C)CC(=O)N(C)[C@@H](C(C)C)C(=O)O[C@@H]4C)c3nc-2c(C(=O)N[C@@H]2C(=O)N[C@H](C(C)C)C(=O)N3CCC[C@H]3C(=O)N(C)CC(=O)N(C)[C@@H](C(C)C)C(=O)O[C@@H]2C)c(N)c1=O | SYBR Green | 3D7 | blood stage | 1000 nM |
| COc1ccc(-n2ccnc2SCC(=O)Nc2cccc(C(F)(F)F)c2)c(OC)c1 | SYBR Green | 3D7 | – | 88.5 nM |
| Cc1cc(N[C@H]2CCc3ccc(Cl)cc3C2)n2nc(C(C)(F)F)nc2n1 | – | HB3 | drug-resistant strain, blood stage | 0.47 nM |
| O=S(=O)(c1ccc(-c2ccc3ncnc(Nc4ccc(OCc5ccccc5)c(Cl)c4)c3c2)cc1)N1CCOCC1 | SYBR Green | W2 | drug-resistant strain, blood stage | 720 nM |
| N#Cc1c(F)cccc1N1CCN(c2ccc(O)cc2)CC1 | SYBR Green | 3D7 | 72 h | > 12500 nM |
| Cc1cc(NC2Cc3cc(F)c(F)cc3C2)n2nc(C(C)(F)F)nc2n1 | – | DD2 | drug-resistant strain, blood stage | 43 nM |
| Cc1cc(Nc2ccc(Cl)c(Cl)c2)n2nc(C)nc2n1 | SYBR Green | 3D7 | – | 106 nM |
| COc1cc2[nH]c(C)c(-c3ccc(Oc4ccc(OC(F)(F)F)cc4)cc3)c(=O)c2cc1Cl | SYBR Green | D6 | 72 h, blood stage | 0.9 nM |
